# Source: ChEMBL document CHEMBL1138764, “Resistance-modifying agents. 11.(1) Pyrimido[5,4-d]pyrimidine modulators of antitumor drug activity. Synthesis and structure-activity relationships for nucleoside transport inhibition and binding to alpha1-acid glycoprotein” (J Med Chem, 2004)
# Several values for one entry are separate records, joined by “and”; a condition that tells them apart may be missing. Equal values may be shown once. Activity calls are given as the source filed them. The calls are words filed in the database; no cut-off is given here.
# Columns and labels:
# L1210 [1] = test: Inhibition of [3H]thymidine uptake in L1210 cells in the presence of 5 mg/mL human AGP at 1 uM; type: functional, Mus musculus
# Outline: (§1)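 Rapid-mixing, inhibitor-stop ³H-thymidine uptake into L1210 leukaemia cells run with 5 mg/mL human AGP present. Values are mean ± SD of three or more separate determinations. Significance of the difference from inhibition without AGP is taken at p ≤ 0.05.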
# L1210 [2] = test: Tested for the reduction in inhibition of [3H]thymidine uptake in L1210 cells in the presence of 5 mg/mL human AGP; type: functional, Mus musculus; outline: as §1
# L1210 [3] = test: Inhibition of [3H]thymidine uptake in L1210 cells at 1 uM; type: functional; settings: Mus musculus
# Outline: (§2)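 ³H-thymidine uptake into L1210 leukaemia cells measured by a modified rapid-mixing technique with inhibitor-stop. Values are mean ± SD of three or more separate determinations. IC50 is interpolated from concentration–inhibition curves.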
# L1210 [4] = test: Inhibition of [3H]thymidine uptake in L1210 cells; type: functional, cell-based; settings: Mus musculus; outline: as §2
# L1210 [5] = test: Compound was tested for the inhibition of [3H]thymidine uptake in L1210 cells at 100 uM; type: functional; settings: Mus musculus; outline: as §2
# L1210 [6] = test: Compound was tested for the inhibition of [3H]thymidine uptake in L1210 cells at 0.1 uM; type: functional; settings: Mus musculus; outline: as §2
# L1210 [7] = test: Inhibition of [3H]thymidine uptake in L1210 cells at 10 uM; type: functional; settings: Mus musculus; outline: as §2
IC50 (L1210 [4]),Structure (SMILES),Reduction (L1210 [2]),inhibition at 1 µM (L1210 [3]),inhibition at 10 µM (L1210 [7]),other results
–,COc1ccc(CNc2nc(OCCCO)nc3c(NCc4ccc(OC)c(OC)c4)nc(OCCCO)nc23)cc1OC,34%,71%,–,Inhibition (L1210 [1]): 47%
750 nM,COc1ccc(CN(C)c2nc(OCCCO)nc3c(N(C)Cc4ccc(OC)c(OC)c4)nc(OCCCO)nc23)cc1OC,–,54%,–,–
–,Clc1nc(Cl)c2nc(Cl)nc(Cl)c2n1,–,–,–,inhibition (L1210 [5]): inactive
–,Clc1nc(NCc2ccccc2)c2nc(Cl)nc(NCc3ccccc3)c2n1,–,–,–,inhibition (L1210 [5]): inactive
840 nM,COc1ccc(CN(C)c2nc(N(CCO)CCO)nc3c(N(C)Cc4ccc(OC)cc4)nc(N(CCO)CCO)nc23)cc1,46%,71%,–,Inhibition (L1210 [1]): 40%; inhibition at 0.1 µM (L1210 [6]): 27%
–,c1nc(N2CCCCC2)c2ncnc(N3CCCCC3)c2n1,–,–,–,inhibition (L1210 [5]): inactive
1100 nM,OCCN(CCO)c1nc(NCc2ccc(Cl)cc2)c2nc(N(CCO)CCO)nc(NCc3ccc(Cl)cc3)c2n1,–,53%,92%,–
250 nM,COc1ccc(CNc2nc(N(CCO)CCO)nc3c(NCc4ccc(OC)cc4)nc(N(CCO)CCO)nc23)cc1,29%,65%,96%,–
340 nM,OCCN(CCO)c1nc(N2CCCCC2)c2nc(N(CCO)CCO)nc(N3CCCCC3)c2n1 [DIPYRIDAMOLE],87% and 96%,–,–,–
–,c1ccc(CNc2ncnc3c(NCc4ccccc4)ncnc23)cc1,–,–,40%,–
4600 nM,COCCOc1nc(N2CCCCC2)c2nc(OCCOC)nc(N3CCCCC3)c2n1,–,20%,63%,–
3800 nM,COCCOc1nc(N(C)Cc2ccccc2)c2nc(OCCOC)nc(N(C)Cc3ccccc3)c2n1,–,17%,68%,–
–,COc1ccc(CNc2nc(OC[C@@H](C)O)nc3c(NCc4ccc(OC)cc4)nc(OC[C@H](C)O)nc23)cc1,–,68%,–,–
400 nM,COc1ccc(CNc2nc(NCC(C)O)nc3c(NCc4ccc(OC)c(OC)c4)nc(NCC(C)O)nc23)cc1OC (centres undefined),12%,83%,–,Inhibition (L1210 [1]): 73%; inhibition at 0.1 µM (L1210 [6]): 38%
460 nM,COc1ccc(CNc2nc(OCCCO)nc3c(NCc4ccc(OC)cc4)nc(OCCCO)nc23)cc1,21%,63%,–,–
2070 nM,COCCN(CCOC)c1nc(N2CCCCC2)c2nc(N(CCOC)CCOC)nc(N3CCCCC3)c2n1,50%,29%,86%,–
–,OCCN(CCO)c1nc(NCc2ccc(C(F)(F)F)cc2)c2nc(N(CCO)CCO)nc(NCc3ccc(C(F)(F)F)cc3)c2n1,–,32%,60%,–
900 nM,C[C@H](O)COc1nc(N2CCCCC2)c2nc(OC[C@@H](C)O)nc(N3CCCCC3)c2n1,55%,47%,92%,Inhibition (L1210 [1]): 20%
720 nM,OCCN(CCO)c1nc(N2CCc3ccccc3C2)c2nc(N(CCO)CCO)nc(N3CCc4ccccc4C3)c2n1,31%,72%,100%,–
52000 nM,CCCOc1nc(N2CCCCC2)c2nc(OCCC)nc(N3CCCCC3)c2n1,–,–,37%,inhibition at 100 µM (L1210 [5]): 60%
–,COc1ccc(CNc2nc(OCCO)nc3c(NCc4ccc(OC)c(OC)c4)nc(OCCO)nc23)cc1OC,46%,56%,–,Inhibition (L1210 [1]): 30%
–,OCCN(CCO)c1nc(NCc2ccc3c(c2)OCO3)c2nc(N(CCO)CCO)nc(NCc3ccc4c(c3)OCO4)c2n1,36%,73%,–,Inhibition (L1210 [1]): 47%

IC50 (L1210 [4]),Structure (SMILES),Reduction (L1210 [2]),inhibition at 1 µM (L1210 [3]),inhibition at 10 µM (L1210 [7]),other results
2600 nM,OCCN(CCO)c1nc(N2CCCC(O)C2)c2nc(N(CCO)CCO)nc(N3CCCC(O)C3)c2n1 (centres undefined),–,28%,50%,–
750 nM,OCCNc1nc(NCc2ccccc2)c2nc(NCCO)nc(NCc3ccccc3)c2n1,–,46%,–,–
270 nM,COc1ccc(CNc2nc(N(CCO)CCO)nc3c(NCc4ccc(OC)c(OC)c4)nc(N(CCO)CCO)nc23)cc1OC,25%,73%,98%,Inhibition (L1210 [1]): 53%
–,COC[C@H](COc1nc(N2CCCCC2)c2nc(OC[C@H](COC)OC)nc(N3CCCCC3)c2n1)OC,–,–,100%,–
6300 nM,OCCOc1nc(N2CCCCC2)c2nc(OCCO)nc(N3CCCCC3)c2n1,–,13%,–,–
–,OCCN(CCO)c1nc(N2CCCCC2)nc2c(N(CCO)CCO)nc(N3CCCCC3)nc12,–,34%,74%,–
–,CCC(C)COc1nc(N2CCCCC2)c2nc(OCC(C)CC)nc(N3CCCCC3)c2n1 (centres undefined),–,–,–,inhibition (L1210 [7]): inactive
–,COc1ccc(CN(C)c2nc(NCC(C)O)nc3c(N(C)Cc4ccc(OC)c(OC)c4)nc(NCC(C)O)nc23)cc1OC (centres undefined),22%,73%,–,Inhibition (L1210 [1]): 57%
2400 nM,COCCOc1nc(NCc2ccccc2)c2nc(OCCOC)nc(NCc3ccccc3)c2n1,–,31%,78%,–
1400 nM,CN(Cc1ccccc1)c1nc(OCCCO)nc2c(N(C)Cc3ccccc3)nc(OCCCO)nc12,–,52%,77%,–
–,OCCCOc1nc(N2CCCCC2)c2nc(OCCCO)nc(N3CCCCC3)c2n1,–,35%,76%,–
–,CC(C)Oc1nc(N2CCCCC2)c2nc(OC(C)C)nc(N3CCCCC3)c2n1,–,–,23%,–
–,OCC(O)COc1nc(N2CCCCC2)c2nc(OC[C@H](O)CO)nc(N3CCCCC3)c2n1 (some centres undefined),–,–,32%,inhibition at 100 µM (L1210 [5]): 87%
–,CCN(CC)c1nc(N2CCCCC2)c2nc(N(CC)CC)nc(N3CCCCC3)c2n1,–,–,–,inhibition (L1210 [7]): inactive
–,COCCOc1nc(N(Cc2ccccc2)Cc2ccccc2)c2nc(OCCOC)nc(N(Cc3ccccc3)Cc3ccccc3)c2n1,–,9%,15%,–
800 nM,CN(Cc1ccccc1)c1nc(OCCO)nc2c(N(C)Cc3ccccc3)nc(OCCO)nc12,55%,49%,87%,Inhibition (L1210 [1]): 22%
–,COCC(C)Oc1nc(N2CCCCC2)c2nc(OC(C)COC)nc(N3CCCCC3)c2n1 (centres undefined),–,–,62%,inhibition at 100 µM (L1210 [5]): 96%
–,COc1ccc(CN(C)c2nc(NCCO)nc3c(N(C)Cc4ccc(OC)c(OC)c4)nc(NCCO)nc23)cc1OC,–,57%,84%,–
–,CCCOc1nc(N(C)Cc2ccccc2)c2nc(OCCC)nc(N(C)Cc3ccccc3)c2n1,–,–,8%,–
3000 nM,CC(O)CNc1nc(NCc2ccccc2)c2nc(NCC(C)O)nc(NCc3ccccc3)c2n1 (centres undefined),–,33%,84%,–
–,COc1ccc(CN(C)c2nc(NCC(C)O)nc3c(N(C)Cc4ccc(OC)cc4)nc(NCC(C)O)nc23)cc1 (centres undefined),86%,39%,–,Inhibition (L1210 [1]): 5%
–,C[C@H](O)COc1nc(N(C)Cc2ccccc2)c2nc(OC[C@@H](C)O)nc(N(C)Cc3ccccc3)c2n1,84%,55%,–,Inhibition (L1210 [1]): 9%
